Laboratory results published in ChEMBL document CHEMBL1629494, “New amino acid esters of salicylanilides active against MDR-TB and other microbes” (Eur J Med Chem, 2010).
Converted amounts (≈) assume the structure as drawn.

Assays:
Mycobacterium avium [1] = assay: Antimycobacterial activity against Mycobacterium avium; format: functional
[2] = system: Staphylococcus epidermidis; assay: Antibacterial activity against Staphylococcus epidermidis H6966/08 after 48 hrs by broth microdilution method; format: functional; conditions: H6966/08, 48 h
Method in brief: (§1)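 Broth microdilution following […], with twofold compound dilutions in Mueller-Hinton bouillon. Incubated 24 and 48 h at 35 °C in the dark in a humid atmosphere. MIC (IC80) was taken as ≥80% growth reduction versus control, read visually and photometrically.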

Mycobacterium avium [3] = assay: Antimycobacterial activity against multidrug-resistant Mycobacterium avium 330/88 after 14 days by micromethod; format: functional; conditions: 330/88, 336 h
Method in brief: (§2)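 Micromethod in Sula semisynthetic medium, with compounds added as DMSO solutions at 1000, 500, 250, 125, 62, 32, 16, 8, 4, 2, 1, 0.5, 0.25. Inoculum dilutions: H37Rv 10^-3; M. avium 330/88 10^-5; M. kansasii 235/80 10^-4; M. kansasii 6509/96 10^-5. Incubated at 37 °C, read at 14 and 21 days, and at 7 days for M. kansasii. MIC was the lowest concentration inhibiting growth.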

Enterococcus sp. [4] = assay: Antibacterial activity against Enterococcus sp. J14365/08 after 24 hrs by broth microdilution method; format: functional; conditions: J14365/08, 24 h; method in brief: as §1
Klebsiella pneumoniae [5] = assay: Antibacterial activity against Klebsiella pneumoniae D11750/08 after 48 hrs by broth microdilution method; format: functional; conditions: D11750/08, 48 h; method in brief: as §1
Staphylococcus aureus [6] = assay: Antibacterial activity against Staphylococcus aureus CCM 4516/08 after 24 hrs by broth microdilution method; format: functional; conditions: CCM 4516/08, 24 h; method in brief: as §1
[7] = system: Trichophyton mentagrophytes; assay: Antifungal activity against Trichophyton mentagrophytes after 24 hrs by broth microdilution method; format: functional
Escherichia coli [8] = assay: Antibacterial activity against Escherichia coli CCM 4517 after 48 hrs by broth microdilution method; format: functional; conditions: CCM 4517, 48 h; method in brief: as §1
Nakaseomyces glabratus [9] = assay: Antifungal activity against Candida glabrata 20/I after 48 hrs by broth microdilution method; format: functional
Candida tropicalis [10] = assay: Antifungal activity against Candida tropicalis 156 after 24 hrs by broth microdilution method; format: functional; conditions: Candida tropicalis, 156, 24 h
Enterococcus sp. [11] = assay: Antibacterial activity against Enterococcus sp. J14365/08 after 48 hrs by broth microdilution method; format: functional; conditions: J14365/08, 48 h; method in brief: as §1
[12] = Lipophilicity, log P of the compound; format: physicochemical; conditions: octanol/water
Pichia kudriavzevii [13] = assay: Antifungal activity against Candida krusei E28 after 48 hrs by broth microdilution method; format: functional; conditions: E28, 48 h
Candida albicans [14] = assay: Antifungal activity against Candida albicans ATCC 44859 after 48 hrs by broth microdilution method; format: functional; conditions: ATCC 44859, 48 h
Aspergillus fumigatus [15] = assay: Antifungal activity against Aspergillus fumigatus 231 after 48 hrs by broth microdilution method; format: functional; conditions: Aspergillus fumigatus, 231, 48 h
[16] = system: Trichophyton mentagrophytes; assay: Antifungal activity against Trichophyton mentagrophytes after 48 hrs by broth microdilution method; format: functional
Mycobacterium kansasii [17] = assay: Antimycobacterial activity against Mycobacterium kansasii 6509/96 after 21 days by micromethod; format: functional; conditions: 6509/96, 504 h; method in brief: as §2
Lichtheimia corymbifera [18] = assay: Antifungal activity against Absidia corymbifera 272 after 48 hrs by broth microdilution method; format: functional; conditions: Lichtheimia corymbifera, 272, 48 h
Candida albicans [19] = assay: Antifungal activity against Candida albicans ATCC 44859 after 24 hrs by broth microdilution method; format: functional; conditions: ATCC 44859, 24 h
Mycobacterium avium [20] = assay: Antimycobacterial activity against multidrug-resistant Mycobacterium avium 330/88 after 21 days by micromethod; format: functional; conditions: 330/88, 504 h; method in brief: as §2
[21] = system: Mycobacterium tuberculosis; assay: Antimycobacterial activity against Mycobacterium tuberculosis H37Rv 331/88 after 21 days by micromethod; format: functional; conditions: H37Rv 331/88, 504 h; method in brief: as §2
Pichia kudriavzevii [22] = assay: Antifungal activity against Candida krusei E28 after 24 hrs by broth microdilution method; format: functional; conditions: E28, 24 h
Staphylococcus aureus [23] = assay: Antibacterial activity against methicillin-resistant Staphylococcus aureus H5996/08 after 48 hrs by broth microdilution method; format: functional; conditions: H5996/08, 48 h; method in brief: as §1
Trichosporon beigelii [24] = assay: Antifungal activity against Trichosporon beigelii 1188 after 48 hrs by broth microdilution method; format: functional; conditions: Trichosporon beigelii, 1188, 48 h
[25] = system: Mycobacterium tuberculosis; assay: Antimycobacterial activity against Mycobacterium tuberculosis H37Rv 331/88 after 14 days by micromethod; format: functional; conditions: H37Rv 331/88, 336 h; method in brief: as §2
Mycobacterium kansasii [26] = assay: Antimycobacterial activity against Mycobacterium kansasii 235/80 after 14 days by micromethod; format: functional; conditions: 235/80, 336 h; method in brief: as §2
Mycobacterium kansasii [27] = assay: Antimycobacterial activity against Mycobacterium kansasii 235/80 after 21 days by micromethod; format: functional; conditions: 235/80, 504 h; method in brief: as §2
[28] = system: Staphylococcus epidermidis; assay: Antibacterial activity against Staphylococcus epidermidis H6966/08 after 24 hrs by broth microdilution method; format: functional; conditions: H6966/08, 24 h; method in brief: as §1
[29] = Selectivity index, ratio of IC50 for human PBMC to MIC for Mycobacterium tuberculosis H37Rv 331/88 after 14 days; format: functional
Method in brief: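 SI = PBMC IC50 (MTT cytotoxicity) divided by the MIC against the named M. tuberculosis strain. MIC taken after 14 days of incubation at 37 °C by the micromethod.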

Klebsiella pneumoniae [30] = assay: Antibacterial activity against Klebsiella pneumoniae D11750/08 after 24 hrs by broth microdilution method; format: functional; conditions: D11750/08, 24 h; method in brief: as §1
Lichtheimia corymbifera [31] = assay: Antifungal activity against Absidia corymbifera 272 after 24 hrs by broth microdilution method; format: functional; conditions: Lichtheimia corymbifera, 272, 24 h
Mycobacterium kansasii [32] = assay: Antimycobacterial activity against Mycobacterium kansasii 6509/96 after 14 days by micromethod; format: functional; conditions: 6509/96, 336 h; method in brief: as §2
Nakaseomyces glabratus [33] = assay: Antifungal activity against Candida glabrata 20/I after 24 hrs by broth microdilution method; format: functional
Candida tropicalis [34] = assay: Antifungal activity against Candida tropicalis 156 after 48 hrs by broth microdilution method; format: functional; conditions: Candida tropicalis, 156, 48 h
Trichosporon beigelii [35] = assay: Antifungal activity against Trichosporon beigelii 1188 after 24 hrs by broth microdilution method; format: functional; conditions: Trichosporon beigelii, 1188, 24 h
Staphylococcus aureus [36] = assay: Antibacterial activity against Staphylococcus aureus CCM 4516/08 after 48 hrs by broth microdilution method; format: functional; conditions: CCM 4516/08, 48 h; method in brief: as §1
Escherichia coli [37] = assay: Antibacterial activity against Escherichia coli CCM 4517 after 24 hrs by broth microdilution method; format: functional; conditions: CCM 4517, 24 h; method in brief: as §1
Aspergillus fumigatus [38] = assay: Antifungal activity against Aspergillus fumigatus 231 after 24 hrs by broth microdilution method; format: functional; conditions: Aspergillus fumigatus, 231, 24 h
Mycobacterium kansasii [39] = assay: Antimycobacterial activity against Mycobacterium kansasii 235/80 after 7 days by micromethod; format: functional; conditions: 235/80, 168 h; method in brief: as §2
PBMC = assay: Cytotoxicity against human PBMC after 24 hrs by MTT assay; format: cell-based
Method in brief: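 Human peripheral blood mononuclear cells in RPMI-1640 with 10% fetal calf serum, 2 mM L-glutamine and gentamicin, 37 °C, 5% CO2. Seeded at 1.5–2.0 × 10⁵ cells/well. After 24 h, treated overnight in serum-free medium. Viability by MTT (2 mg/mL, 4 h); formazan dissolved in DMSO; OD540 minus OD620. Cytotoxicity % = [1 − OD treated/OD control] × 100; IC50 from dose-response curves. Four parallels, two independent experiments.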

Staphylococcus aureus [40] = assay: Antibacterial activity against methicillin-resistant Staphylococcus aureus H5996/08 after 24 hrs by broth microdilution method; format: functional; conditions: H5996/08, 24 h; method in brief: as §1
Mycobacterium kansasii [41] = assay: Antimycobacterial activity against Mycobacterium kansasii; format: functional
Mycobacterium kansasii [42] = assay: Antimycobacterial activity against Mycobacterium kansasii 6509/96 after 7 days by micromethod; format: functional; conditions: 6509/96, 168 h; method in brief: as §2
[43] = system: Mycobacterium tuberculosis; assay: Antimycobacterial activity against drug-sensitive Mycobacterium tuberculosis; format: functional

CC(=O)N[C@@H](Cc1ccccc1)C(=O)Oc1ccc(Cl)cc1C(=O)Nc1ccc(C(F)(F)F)cc1 showed an MIC (Mycobacterium avium [1]) of 1 µM (≈ 0.505 µg/mL), an MIC [2] of 3.9 µM (≈ 1.97 µg/mL) and an MIC (Mycobacterium avium [3]) of 4 µM (≈ 2.02 µg/mL). For the same compound, the MIC (Enterococcus sp. [4]) was 31.2 µM (≈ 15.8 µg/mL), the MIC (Klebsiella pneumoniae [5]) was > 125 µM and the MIC (Staphylococcus aureus [6]) was 0.98 µM (≈ 0.495 µg/mL). For the same compound, the MIC [7] was 62.5 µM (≈ 31.6 µg/mL), the MIC (Escherichia coli [8]) was > 125 µM and the MIC (Nakaseomyces glabratus [9]) was > 125 µM. For the same compound, the MIC (Candida tropicalis [10]) was > 125 µM, the MIC (Enterococcus sp. [11]) was > 125 µM and the logP [12] was 4.92. For the same compound, the MIC (Pichia kudriavzevii [13]) was > 125 µM, the MIC (Candida albicans [14]) was > 125 µM and the MIC (Aspergillus fumigatus [15]) was > 125 µM. For the same compound, the MIC [16] was > 125 µM, the MIC (Mycobacterium kansasii [17]) was 2 µM (≈ 1.01 µg/mL) and the MIC (Lichtheimia corymbifera [18]) was > 125 µM. The MIC (Candida albicans [19]) was > 125 µM, the MIC (Mycobacterium avium [20]) was 4 µM (≈ 2.02 µg/mL) and the MIC [21] was 0.5 µM (≈ 0.252 µg/mL). The MIC (Pichia kudriavzevii [22]) was 125 µM (≈ 63.1 µg/mL), the MIC (Staphylococcus aureus [23]) was 7.81 µM (≈ 3.94 µg/mL) and the MIC (Trichosporon beigelii [24]) was > 125 µM. The MIC [25] was 0.25 µM (≈ 0.126 µg/mL), the MIC (Mycobacterium kansasii [26]) was 1 µM (≈ 0.505 µg/mL) and the MIC (Mycobacterium kansasii [27]) was 2 µM (≈ 1.01 µg/mL). The MIC [28] was 0.98 µM (≈ 0.495 µg/mL), the “Selectivity Index” value [29] was 48.8 and the MIC (Klebsiella pneumoniae [30]) was > 125 µM. For the same compound, the MIC (Lichtheimia corymbifera [31]) was > 125 µM, the MIC (Mycobacterium kansasii [32]) was 2 µM (≈ 1.01 µg/mL) and the MIC (Nakaseomyces glabratus [33]) was > 125 µM. The MIC (Candida tropicalis [34]) was > 125 µM, the MIC (Trichosporon beigelii [35]) was 125 µM (≈ 63.1 µg/mL) and the MIC (Staphylococcus aureus [36]) was 1.95 µM (≈ 0.985 µg/mL). For the same compound, the MIC (Escherichia coli [37]) was > 125 µM, the MIC (Aspergillus fumigatus [38]) was 125 µM (≈ 63.1 µg/mL) and the MIC (Mycobacterium kansasii [39]) was 0.5 µM (≈ 0.252 µg/mL). For the same compound, the IC50 (PBMC) was 12.2 µM, the MIC (Staphylococcus aureus [40]) was 0.98 µM (≈ 0.495 µg/mL) and the MIC (Mycobacterium kansasii [41]) was 1 µM (≈ 0.505 µg/mL). It also gave an MIC (Mycobacterium kansasii [42]) of 1 µM (≈ 0.505 µg/mL) and an MIC [43] of 1 µM (≈ 0.505 µg/mL).
